In ChEMBL document CHEMBL4715754, “Slowing down fat digestion and absorption by an oxadiazolone inhibitor targeting selectively gastric lipolysis” (2016):

How the values were obtained:
[1] = target: T1, Pancreatic triacylglycerol lipase (Sus scrofa) (UniProt P00591); experiment: Inhibition of porcine pancreatic lipase at 400:1 molar excess compound concentration preincubated for 30 mins at 25 degreeC relative to control
T1 sequence (whole entry): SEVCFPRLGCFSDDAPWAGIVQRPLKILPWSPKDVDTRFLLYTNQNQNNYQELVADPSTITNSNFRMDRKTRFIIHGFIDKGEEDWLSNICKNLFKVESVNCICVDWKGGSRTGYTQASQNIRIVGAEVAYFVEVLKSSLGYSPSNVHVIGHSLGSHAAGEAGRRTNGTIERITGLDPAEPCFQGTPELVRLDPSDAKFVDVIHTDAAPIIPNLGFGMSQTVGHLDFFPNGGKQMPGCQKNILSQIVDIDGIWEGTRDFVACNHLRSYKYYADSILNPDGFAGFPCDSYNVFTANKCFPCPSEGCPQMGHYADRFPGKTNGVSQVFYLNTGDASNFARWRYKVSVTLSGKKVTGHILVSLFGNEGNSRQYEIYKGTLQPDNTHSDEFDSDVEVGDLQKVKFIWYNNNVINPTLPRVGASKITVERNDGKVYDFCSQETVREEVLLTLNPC
Procedure, shortened: (§1)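 Pancreatic lipase from human pancreatic juice (54 µg/mL HPL stock) or porcine pancreatic extract (32 µg/mL PPL stock) was held in 10 mM MES pH 7.0, 150 mM NaCl. It was pre-incubated with inhibitor from DMSO stock for 30 min at 25 °C with 4 mM NaTDC at varied molar excess. Residual activity was read by pH-stat on tributyrin at 37 °C, pH 8.0, with 2 mM CaCl₂ and 4 mM NaTDC. x_I50 was taken from residual activity; DMSO-only controls were run.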

[2] = target: T2, Gastric triacylglycerol lipase (Rattus norvegicus) (UniProt P04634); experiment: Inhibition of rat lingual lipase assessed as residual activity by measuring half-inactivation time at 20:1 molar excess compound concentration preincubated for 1 hr at 25 degreeC
T2 sequence (whole entry): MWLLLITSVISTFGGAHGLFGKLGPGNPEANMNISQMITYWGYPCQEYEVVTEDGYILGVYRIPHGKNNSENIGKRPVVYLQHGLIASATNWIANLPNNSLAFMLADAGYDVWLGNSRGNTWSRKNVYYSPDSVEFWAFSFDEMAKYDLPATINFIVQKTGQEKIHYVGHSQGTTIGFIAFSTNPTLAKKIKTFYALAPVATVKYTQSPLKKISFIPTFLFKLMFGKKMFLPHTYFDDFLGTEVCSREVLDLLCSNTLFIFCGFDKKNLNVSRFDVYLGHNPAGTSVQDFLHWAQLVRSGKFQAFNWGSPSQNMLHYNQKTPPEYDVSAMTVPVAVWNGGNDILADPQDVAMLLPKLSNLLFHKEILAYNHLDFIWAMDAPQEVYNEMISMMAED
Procedure, shortened: (§2)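 Enzyme pre-incubated with inhibitor (DMSO stock) at fixed molar excess for 1 h at 25 °C without substrate: hCEH x_I=4 (1 mM NaTDC assay), RLL and DGL x_I=20 with 4 mM NaTDC, GPLRP2 x_I=2 with 2 mM NaTDC. Residual activity sampled at intervals by pH-stat on tributyrin emulsion at 37 °C; t1/2 taken at 50% residual activity. DMSO-only controls; at least triplicate.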

[3] = target: T2, Gastric triacylglycerol lipase (Rattus norvegicus); experiment: Inhibition of rat lingual lipase preincubated for 1 hr at 25 degreeC; procedure, shortened: as §2
Rattus norvegicus [4] = experiment: Inhibition of lipolysis in mesenteric lymph duct-cannulated Wistar rat model assessed as initial velocity of fatty acid output at 5.3 mg/kg supplemented with olive oil emulsion and measured after 24 hrs (reference value: 12.3 +/- 0.46 mg/ml/h); assay type: functional
[5] = target: T3, Pancreatic lipase-related protein 2 (Cavia porcellus) (UniProt P81139); experiment: Inhibition of recombinant guinea pig PL-RP2 expressed in Aspergillus oryzae assessed as residual activity by measuring half-inactivation time at 2:1 molar excess compound concentration preincubated for 1 hr at 25 degreeC; procedure, shortened: as §2
T3 sequence (whole entry): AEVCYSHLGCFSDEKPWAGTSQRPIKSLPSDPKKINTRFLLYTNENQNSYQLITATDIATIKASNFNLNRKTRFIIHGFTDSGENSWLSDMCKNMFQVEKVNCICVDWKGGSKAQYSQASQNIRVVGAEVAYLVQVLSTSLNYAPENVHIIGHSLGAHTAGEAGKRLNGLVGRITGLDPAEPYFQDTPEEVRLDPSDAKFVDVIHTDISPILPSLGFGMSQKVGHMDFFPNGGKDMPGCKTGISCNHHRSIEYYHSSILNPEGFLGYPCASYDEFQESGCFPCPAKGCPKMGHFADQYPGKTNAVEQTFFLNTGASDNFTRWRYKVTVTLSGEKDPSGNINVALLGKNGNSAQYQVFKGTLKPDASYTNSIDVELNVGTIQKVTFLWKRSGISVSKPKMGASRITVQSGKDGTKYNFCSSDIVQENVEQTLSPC

[6] = target: T4, Pancreatic triacylglycerol lipase (Homo sapiens) (UniProt P16233); experiment: Inhibition of human pancreatic lipase at 400:1 molar excess compound concentration preincubated for 30 mins at 25 degreeC relative to control; procedure, shortened: as §1
T4 sequence (whole entry): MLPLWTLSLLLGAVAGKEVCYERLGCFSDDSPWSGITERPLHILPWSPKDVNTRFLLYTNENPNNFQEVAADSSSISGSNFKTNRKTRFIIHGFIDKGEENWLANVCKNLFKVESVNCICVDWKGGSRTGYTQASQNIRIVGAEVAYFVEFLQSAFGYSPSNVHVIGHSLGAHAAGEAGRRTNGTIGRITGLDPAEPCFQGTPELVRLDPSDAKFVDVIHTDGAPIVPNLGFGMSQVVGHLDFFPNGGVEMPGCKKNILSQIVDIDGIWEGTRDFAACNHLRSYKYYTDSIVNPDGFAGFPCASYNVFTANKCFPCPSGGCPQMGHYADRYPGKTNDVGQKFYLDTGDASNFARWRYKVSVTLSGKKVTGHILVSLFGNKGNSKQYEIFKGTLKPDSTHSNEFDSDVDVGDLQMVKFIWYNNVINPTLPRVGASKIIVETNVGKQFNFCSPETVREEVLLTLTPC

[7] = target: T1, Pancreatic triacylglycerol lipase (Sus scrofa); experiment: Inhibition of porcine pancreatic lipase preincubated for 30 mins at 25 degreeC; procedure, shortened: as §1
[8] = target: T4, Pancreatic triacylglycerol lipase (Homo sapiens); experiment: Inhibition of human pancreatic lipase preincubated for 30 mins at 25 degreeC; procedure, shortened: as §1
[9] = target: T3, Pancreatic lipase-related protein 2 (Cavia porcellus); experiment: Inhibition of recombinant guinea pig PL-RP2 expressed in Aspergillus oryzae preincubated for 1 hr at 25 degreeC
Rattus norvegicus [10] = experiment: Inhibition of lipolysis in mesenteric lymph duct-cannulated Wistar rat model assessed as decrease in intestinal lipid absorption at 5.3 mg/kg supplemented with olive oil emulsion and measured after 6 hrs relative to control; assay type: functional; design: scale not given: the % may be the effect or the level left
Procedure, shortened: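 Male Wistar rats (8 weeks, 300-350 g), fat-free diet 24 h, mesenteric lymph duct cannulated under ketamine/xylazine. Given 0.8 mL olive oil emulsion (530 mg fatty acids) premixed with inhibitor at 5.3 mg/kg by mouth, then 0.5 mL water. Lymph collected over 24 h; total fatty acids by GC-FID of methyl esters. 7 rats per group; one-way ANOVA with Fisher's test.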

Homo sapiens [11] = organism: Homo sapiens; experiment: Inhibition of human pancreatic carboxylesterase assessed as residual activity by measuring half-inactivation time at 4:1 molar excess compound concentration preincubated for 1 hr at 25 degreeC; procedure, shortened: as §2
Homo sapiens [12] = organism: Homo sapiens; experiment: Inhibition of human pancreatic carboxylesterase preincubated for 1 hr at 25 degreeC

Row | SMILES | inhibition [1] | T1/2 [2] | XI50 [3] | V0 (Rattus norvegicus [4]) | T1/2 [5] | inhibition [6] | XI50 [7] | XI50 [8] | XI50 [9] | Activity (Rattus norvegicus [10]) | T1/2 (Homo sapiens [11]) | XI50 (Homo sapiens [12])
1 | CCCCCCCCCCC[C@@H](C[C@@H]1OC(=O)[C@H]1CCCCCC)OC(=O)[C@@H](CC(C)C)NC=O | 93.1% | 23.4 s | 0.7 molar excess | 4.4 mg/mL/h | 24 s | 91.5% | 1.35 molar excess | 11.1 molar excess | 0.53 molar excess | -37.4% | 31.2 s | 0.78 molar excess
2 | O=c1oc(OCCOCc2ccccc2)nn1-c1cccc(Oc2ccccc2)c1 | 13.2% | 297 s | 1.43 molar excess | 9.8 mg/mL/h | 31.2 s | 19.3% | > 400 molar excess | > 400 molar excess | 0.64 molar excess | -9.1% | 78.6 s | 1.42 molar excess
